experiment: Toxicity liver stage against HepG2, at 10uM; format: cell-based; set-up: test concentration 10 uM, cell line HepG2-A16-CD81EGFP; conditions: human, HepG2-A16-CD81EGFP cells; read-out: INHIBITION
Summary of the method: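 Uninfected HepG2-A16-CD81EGFP cells, 3 × 10^3 per well, 1536-well, plated on prespotted compound at 10 μM final, parasite-free screening media added to match infected plates; puromycin 10 μM positive, DMSO 0.5% negative; run in parallel with 48 h PbLuc assay at 37 °C, 5% CO2; viability by CellTiter-Glo luminescence, normalized to controls.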

SMILES	cytotoxicity at 10 µM [%]
CC(C)CNC[C@H]1O[C@H](Cc2cc(-c3ccccn3)on2)CC[C@@H]1O	-0.238
CC(C)(C)CC(=O)N1CC[C@H]2CC(=O)N(CCc3c[nH]cn3)CC[C@H]2C1	-3.97
O=C(CNC(=O)N1CCc2c([nH]c3ccc(Cl)cc23)C1)NCCCO	5.36
c1cncc(COCC2CN(Cc3ccsc3)Cc3ccnn3C2)c1 (configuration not stated)	-140
O=C(NCC1CC1)c1cc2c(s1)CCN2C(=O)c1ccc(F)cc1	2.55
CN(Cc1cccnc1)Cc1cn2c(n1)CN(C1CCOCC1)CC2	8.94
CN(C)CCN1CCOCC2(CCCN(C(=O)c3cccc(O)c3)C2)C1 (configuration not stated)	11.7
c1ccc(CO[C@H]2CO[C@@]3(CCCN(Cc4ccncc4)C3)C2)nc1	1.44
Cn1cc(C[C@H]2[C@H](O)CCN2C(=O)C2CCOCC2)cn1	13
CC(C)NC(=O)C1CCN(c2nc3nc[nH]c(=O)c3s2)CC1	-3.79
Cc1nn(C)c(=O)c2nn(-c3ccc(F)cc3)c(C)c12	-0.839
CN(C(=O)Cn1nc(-c2cccs2)ccc1=O)C1CCS(=O)(=O)C1 (configuration not stated)	7.36
O=C(Cn1cc(I)cn1)Nc1cccnc1	-2.59
CNC(=O)[C@H]1C[C@@H]2CN(C(=O)c3ccco3)C[C@@H]2N1S(C)(=O)=O	-10.2
O=C(O)CCCC(=O)Nc1cnn(COc2ccc(F)cc2Cl)c1	8.69
c1cnc(-c2nn3c(CN4CCOCC4)nnc3s2)cn1	7.74
NC(=O)c1c[nH]nc1NCc1ccc2c(c1)OCO2	-2.9
Cc1cc(C)nc(N2CCC(c3cccc(CCC(=O)O)n3)CC2)n1	0.343
O=S1(=O)NC(C2CCCN(S(=O)(=O)N3CCCC3)C2)=Nc2ccccc21 (configuration not stated)	2.17
COCCN1CCC1c1cc(NC2CCCC2)nc(C)n1 (configuration not stated)	0.994
Cc1cc(Oc2ccccc2C)nc(C2CCCN2)n1 (configuration not stated)	1.22
CC(=O)N1CCC(c2[nH]ncc2S(C)(=O)=O)CC1	0.752
CN1CCC(c2cccc(-c3cccc(C(=O)O)c3)n2)CC1	-6.55

SMILES	cytotoxicity at 10 µM [%]
CCOCC(=O)N1C[C@@H](O)[C@H](NC(C)=O)C1	-4.48
NCCCC(=O)N1CCC2(CC1)CN(C(=O)c1ccc(Cl)cc1)CCO2	6.83
NC(=O)c1cccc(CS(=O)(=O)CC(O)Cn2cccn2)c1 (configuration not stated)	-2.45
O=C(Cn1cnnn1)NC(c1ccccc1)c1ccc2c(c1)CCCO2 (configuration not stated)	-1.47
COc1ccccc1C1(CNC(=O)NCc2noc(C)n2)CC1	-0.343
Cc1ccc(C2CSCCN2C(=O)c2ccccn2)cc1 (configuration not stated)	2.04
CCOc1ccc(NC(=O)c2scnc2CC)cc1CO	-9.48
Cc1cc(NC(=O)CN2CCOC(CN(C)C)C2)n(C)n1 (configuration not stated)	0.894
CC1CCC(O)(CSc2nnnn2C)CC1 (configuration not stated)	-8.03
CC1CCC(N2CCC(NS(=O)(=O)CCOC(C)C)CC2)CC1 (configuration not stated)	-0.45
CN(Cc1ncnn1C)C1CCN(c2sccc2C#N)C1=O (configuration not stated)	10.2
Cc1nnc(NC(=O)NCCN(C(=O)OC(C)(C)C)C2CC2)s1	5.53
COc1ccc(CN2CC(n3cccn3)C2)cc1F	-0.483
CN(C)S(=O)(=O)c1ccc(=O)n(CC2CCCCO2)c1 (configuration not stated)	-8.58
CCn1cnnc1CNC(=O)N(C)Cc1cccc(Cl)c1Cl	-16.2
Cc1cc(N2CCCC2)c(C#N)c(C)n1	10.4
COCCN1CCC(CNC(=O)c2ccnc(-n3ccnc3)c2)CC1	-1.63
Cc1ccoc1C(=O)NCCS(=O)(=O)N1CCSCC1	-2.65
N#Cc1csc(CNCCOc2ccc(Cl)cn2)c1	-5.59
CN(C)Cc1ccc(NC(=O)c2nccn3ccnc23)cc1	-2.6
COCCNS(=O)(=O)c1ccc(Cl)c(C(=O)N(C)Cc2sccc2C)c1	-7.53
Oc1cccc(CNC2CCN(CCc3ccncc3)CC2)c1	-1.56
O=C(c1cccnc1O)N(Cc1cccs1)CC1CCCO1 (configuration not stated)	-11.5

SMILES	cytotoxicity at 10 µM [%]
CS(=O)(=O)NCC1CCCN(C(=O)Nc2ccccc2F)C1 (configuration not stated)	-145
COCCS(=O)(=O)NC(C)c1ccccc1Br (configuration not stated)	1.02
CC(=O)NCCNC(=O)NCc1ccc(Br)cc1Cl	5.19
CC(c1ccccc1)N1CCC(NC(=O)CCc2ccsc2)CC1 (configuration not stated)	0.91
Cc1nccn1-c1ncccc1NC(=O)CCOCC(C)C	-2.59
Cc1n[nH]cc1CNC1(Cc2ccc(Br)cc2)CCCCC1	14.1
CCc1nc(NS(=O)(=O)c2ccc(C)cc2Cl)no1	-1.51
CC1(NC(=O)Cc2csc(C(C)(C)C)n2)CCS(=O)(=O)C1 (configuration not stated)	-4.17
CS(=O)(=O)N[C@@H]1CCN(Cc2ccncc2)[C@H]1Cc1cccnc1	-79.7
COCCC(=O)N1CCC2(CN(Cc3cccc(F)c3)C2)C1	-74
CC1c2cccn2CCN1C(=O)CCCc1nc(-c2ccco2)no1 (configuration not stated)	7.16
CN1C(=O)CC(C(=O)O)C12CCN(Cc1cc(F)ccc1Cl)CC2 (configuration not stated)	-0.309
CC(=O)NC1CCN(c2nc(C)nc3c2c(C)nn3C)C1 (configuration not stated)	8.32
CNS(=O)(=O)CCn1cc(-c2ccc(NC(C)=O)cc2)nn1	-4.5
COCCN1CCC(CN(CC2CCCO2)C(=O)Cc2cccs2)CC1 (configuration not stated)	-0.894
Cc1ccccc1C1CCN(CCn2cc(-c3nccs3)nn2)C1 (configuration not stated)	-1.29
CN(Cc1cnc2ccccc2c1)C(=O)C(c1ccccc1F)N(C)C (configuration not stated)	-6.88
CC(Cc1ccc2c(c1)OCO2)c1cn(CCc2c[nH]cn2)nn1 (configuration not stated)	8.66
CC(c1ccncn1)N(C)S(=O)(=O)NCc1ccccc1 (configuration not stated)	-81.5
CN(C)C[C@@H]1CN(C(=O)c2cc(S(N)(=O)=O)ccc2F)C[C@@H]1CO	4.83
CC(C)Cc1ncc2c(n1)CN(c1nccc(NC(C)C)n1)C2	-10.7
Cc1cc(C)n(CC(C)NCCN2CCc3ccccc32)n1 (configuration not stated)	-7.73
Cc1cccc(CNC(=O)NCC2CCN(Cc3ncc[nH]3)C2)c1 (configuration not stated)	1.86

SMILES	cytotoxicity at 10 µM [%]
CSc1nccc(NCC2CNCCO2)n1 (configuration not stated)	2.56
CCc1cc(NCCNC(C)=O)nc(N2CCOCC2)n1	2.38
O=C(O)c1ccnc(-c2ccnc(N3CCCCCC3)n2)c1	-10
CCN1CC2(CCN(CC3COCCO3)CC2)OC1=O (configuration not stated)	-4.15
O=C1CCCCN1Cc1cccc(OC(F)F)c1	3.17
CC(=O)N1CCCN(c2nccc(-c3cn(C)nc3C)n2)CC1	22.3
CCCNCC1(O)CCCN(Cc2cccc(C)c2)C1=O (configuration not stated)	-19.7
CCOc1ccc(Cl)c(C(=O)N2CCN(CC(C)(C)O)CC2)n1	-5.72
CC(C)c1nn(C)c(N(C)C)c1CNCc1cccc2c1OCO2	-4.66
COc1ccnc(N2CCN(CC(O)CN3CCOCC3)CC2)n1 (configuration not stated)	-3.44
Cc1nccn1C1CCCN(C(=O)c2ccc3cc[nH]c3c2)C1 (configuration not stated)	-9.69
CN(Cc1cnccn1)S(=O)(=O)N1CCCC1c1ccco1 (configuration not stated)	-15.6
O=C(CCn1cccn1)N1CCSCC1	-5.92
Cn1cnc(S(=O)(=O)NCCCN2CCCC2=O)c1Cl	-12.1
CCOc1ccnc(N2CCN(C(=O)c3ccn(C)c(=O)c3)CC2)n1	-14.8
CC(C)n1cc(CN2CCCN(C(=O)CC3CCCCC3)CC2)cn1	-10.8
CCc1nnc(CN2CCCC(c3cc(C(N)=O)[nH]n3)C2)o1 (configuration not stated)	-12.7
COc1cccc(-n2nnc(C(=O)N3CCN(C(C)=O)CC3)c2C)c1	-13.2
Cn1ccnc1CN1CCN(CC(O)c2ccccc2)CC1 (configuration not stated)	-11.4
Cc1cc(C)n(CC2CCCN2CCS(C)(=O)=O)n1 (configuration not stated)	-3.95
Cc1nc2ccccc2c(=O)n1CCCC(=O)N1CCNC(=O)CC1	-11.8
Cc1nnc(CN2CCN(CC(O)c3ccccc3)CC2)o1 (configuration not stated)	-18.9
Cc1nc(CN2CCOC(Cn3cccn3)C2)no1 (configuration not stated)	-11.6

SMILES	cytotoxicity at 10 µM [%]
CCC1CN(CC(=O)N2CCN(C(C)=O)CC2)CCN1CCOC (configuration not stated)	-7.58
Cc1ncsc1C(=O)NCCSCCCO	-11.3
CC(=O)NC1CCCN(C(=O)Nc2cnc3c(cnn3C(C)C)c2)C1 (configuration not stated)	-4.67
Cc1nc(C2CCCN2CCCNS(C)(=O)=O)no1 (configuration not stated)	-8.6
CC(C)Oc1ncccc1CNC(=O)C1CCCN(C(=O)C2CC2)C1 (configuration not stated)	-8.57
Cc1cnn(CC2CCCN2Cc2nnsc2Cl)c1 (configuration not stated)	-8.72
O=C(CCc1nccs1)N1CCN(c2ccccc2F)CC1	-9.42
Fc1cnc(N2CCO[C@H]3[C@H](OCCN4CCCC4)CC[C@@H]32)nc1	1.33
O=C(N[C@@H]1CN(c2ncccn2)C[C@@H]2CCCO[C@@H]21)c1cccnc1	11.4
COCCC(=O)N1CCC2(CCN(Cc3ccc(C)cc3)CC2)C1	-74.4
CN(Cc1ccncc1)C1COC2(CCN(Cc3cccs3)CC2)C1 (configuration not stated)	-0.931
O=C(c1cscn1)N1C[C@H]2CCCC(OCc3cccnc3)[C@H]2C1 (some centres not stated)	-6.61
O=C(Nc1ccccc1)C1CN(CC2CC2)CC12CCOCC2 (configuration not stated)	-6.36
Cc1c(F)cccc1S(=O)(=O)NCCN	1.99
CN(C)S(=O)(=O)N1CCO[C@H]2[C@H](Oc3cccnc3)CC[C@@H]21	4.64
CC[C@@H]1N(CC2CC2)CCC[C@]12CCC(=O)N2CCOC	-5.15
O=C(Nc1cccnc1)[C@H]1C[C@H]2OCC[C@H]2N(Cc2ccc(F)cc2)C1	0.592
CCn1cc(CN2C[C@@H]3CC[C@H]2CN(C(=O)C2CCC2)C3)cn1	3.5
Cc1nnsc1C(=O)N1C[C@@H]2CC[C@H]1CN(c1cnccn1)C2	9.88
Nc1ncnc2[nH]c(N3CCCCC3)nc12	-1.43
